Screening data as filed in PubChem.
Biofilm kill mix = mixture kills Candida albicans biofilm cells. inhibition, % at 7.6 µM. AID 1242. C. albicans biofilm persisters + clotrimazole, fluorescence viability; primary screen in compound mixtures of four per well. 0.02% of 120,000 active;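 active = inhibition above 30.3% in the primary screen of four-compound pools, then above 30% when the compound was retested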;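 also: compounds exposed to preformed 24 h biofilms for 48 h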
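Test system: C. albicans CAF4-2 wild-type biofilms; buffer or medium: RPMI/MOPS medium, pH 7.0; schedule: 24 h biofilm formation, then 48 h compound exposure, 37 °C; detection: Alamar Blue fluorescence; measure: percent inhibition of biofilm viability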
FXIa inh 1536 = factor XIa (human) inhibition; P03951; purified FXIa, Boc-Glu-Ala-Arg-AMC fluorogenic substrate; inhibition, % at 5 µM; 0.14% of 220,000 active; AID 798;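 active = inhibition of at least 40%; inactive = inhibition below 40%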;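 also: fluorescence of freed AMC excited at 355 nm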
KLK5 inh = inhibitors of human kallikrein 5. Q9Y337. recombinant hK5, fluorogenic AMC substrate cleavage. inhibition, % at 5 µM. 0.59% of 210,000 active;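 active = inhibition of 40% or more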
Lipid droplet = hepatic lipid droplet formation modulation; AML12 mouse hepatocytes, oleate lipid droplets, BODIPY imaging; AID 1656; 0.4% of 240,000 active; inhibition, % at 6.5 µM;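 active = lipid droplet intensity inhibited by at least 50%, with more than 500 cells counted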
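Material: mouse AML12 hepatocyte cell line, fixed after treatment; Timing: compound with oleate, overnight; Technique: high-content imaging of BODIPY-stained droplets and DAPI nuclei; Probe or stimulus: oleate, 100 µM final; Dosing: compound at 6.5 µM only.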
thrombin 1536 = thrombin (human) inhibition. inhibition, % at 5 µM. AID 1046. alpha-thrombin, Boc-VPR-AMC fluorogenic substrate cleavage. P00734. 0.26% of 220,000 active;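 active = inhibition at or above 40%; inactive = inhibition below 40%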
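System: Human alpha-thrombin protein | Medium: pH 7.5 Tris (50 mM) with NaCl 150 mM, Tween 20 0.05% | Times: Enzyme reaction carried out at room temperature | Detection: AMC fluorescence, 355/460 nm | Evaluation: Percent inhibition scaled between no-compound controls and no-enzyme blanks | Benchmarks: Enzyme without compound as high, wells lacking enzyme as low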
FXIIa inh = blocks human coagulation factor XIIa protease activity; inhibition, % at 5 µM; P00748; purified FXIIa, Boc-QGR-AMC fluorogenic substrate, 2 h; 0.3% of 220,000 active; AID 800; in the data active = inhibition above about 40%
Target sequence (P00748 20-372 limits assumed): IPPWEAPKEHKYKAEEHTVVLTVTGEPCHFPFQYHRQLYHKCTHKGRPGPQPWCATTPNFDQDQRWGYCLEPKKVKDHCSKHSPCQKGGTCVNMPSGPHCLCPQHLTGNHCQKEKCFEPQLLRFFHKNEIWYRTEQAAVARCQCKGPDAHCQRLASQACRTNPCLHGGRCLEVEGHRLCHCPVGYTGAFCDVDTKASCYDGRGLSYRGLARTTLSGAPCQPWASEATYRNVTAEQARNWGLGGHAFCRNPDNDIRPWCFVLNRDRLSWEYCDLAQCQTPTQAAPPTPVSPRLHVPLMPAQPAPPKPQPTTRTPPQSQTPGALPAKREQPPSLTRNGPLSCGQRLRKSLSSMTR
Target sequence (P00748 373-615 limits assumed): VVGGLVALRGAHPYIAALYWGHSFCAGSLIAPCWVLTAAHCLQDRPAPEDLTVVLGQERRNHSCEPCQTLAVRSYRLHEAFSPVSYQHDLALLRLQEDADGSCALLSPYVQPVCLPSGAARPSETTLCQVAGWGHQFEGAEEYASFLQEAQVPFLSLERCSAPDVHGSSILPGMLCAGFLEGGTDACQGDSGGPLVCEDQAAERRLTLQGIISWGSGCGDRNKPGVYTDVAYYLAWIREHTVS
Hits are given with their value. Only some compounds are listed: those with a hit (about 1.1% of all), similar ones and a draw of the others.

`CC1(C)CC(=O)c2c(Cc3ccccc3)n[nH]c2C1` gave FXIa inh 1536 inactive, KLK5 inh 50, thrombin 1536 inactive and FXIIa inh inactive.
CC1CCCC(C)N1CCNC(=O)CCc1nnc2n(Cc3ccccc3)c(=O)c3ccccc3n12 (stereo not drawn) was read as Lipid droplet inactive.
`COc1ccccc1NC(=O)CCSc1nc(C)cc(C)n1` gave Biofilm kill mix inactive, FXIa inh 1536 inactive, KLK5 inh inactive, Lipid droplet inactive, thrombin 1536 inactive and FXIIa inh inactive.
For COc1ccc(NC(=O)c2ccco2)cc1NC(=O)c1cc2ccccc2o1 the results were FXIa inh 1536 inactive, KLK5 inh 54, thrombin 1536 inactive and FXIIa inh inactive.
`CNC(=O)c1ccc(N(Cc2ccccc2)S(C)(=O)=O)cc1` gave FXIa inh 1536 inactive, KLK5 inh 72, Lipid droplet inactive, thrombin 1536 inactive and FXIIa inh 58.
O=C(N/C(=C\c1ccco1)C(=O)N1CCCC(CO)C1)c1ccccc1 (stereo not drawn) was read as Lipid droplet inactive.
`CCCCNC(=O)c1cn(CC)c2ccc(S(=O)(=O)N3CCCC3)cc2c1=O` gave Lipid droplet inactive.
CCCn1c(=N)n(CC(=O)c2cccs2)c2ccccc21 was read as FXIa inh 1536 inactive, KLK5 inh inactive, Lipid droplet inactive, thrombin 1536 inactive and FXIIa inh inactive.
For Cc1ccc(C)c(S(=O)(=O)NCCN2CCOCC2)c1 the results were Lipid droplet inactive.
For CCn1c(SCC(=O)c2ccccc2)nnc1-c1cnccn1 the results were FXIa inh 1536 inactive, KLK5 inh 42.8, Lipid droplet inactive, thrombin 1536 inactive and FXIIa inh inactive.
For CCC(=O)N1CCN(c2ccc(NC(=O)c3cc4ccccc4o3)cc2Cl)CC1 the results were FXIa inh 1536 inactive, KLK5 inh inactive, Lipid droplet inactive, thrombin 1536 inactive and FXIIa inh inactive.
Cc1c(C(=O)NC(c2ccccn2)C(F)(F)F)oc2c(F)cccc12 (stereo not drawn) was read as Lipid droplet inactive.
Cc1cc2[nH]c(=O)c(=O)[nH]c2cc1S(=O)(=O)Nc1cccc(Cl)c1C was read as Lipid droplet inactive.
O=C(O)CCCCCNc1nc2ncn(Cc3ccccc3)c2c(=O)[nH]1 was read as FXIa inh 1536 inactive, KLK5 inh inactive, Lipid droplet inactive, thrombin 1536 inactive and FXIIa inh inactive.
`C/C(=N\NC(=S)NCc1ccccc1)c1ccccc1` gave Biofilm kill mix inactive, FXIa inh 1536 inactive, KLK5 inh inactive, thrombin 1536 inactive and FXIIa inh inactive.
For O=C(CSc1ncccn1)N/N=C/c1cccc(OC2CSC2)c1 the results were Biofilm kill mix inactive, FXIa inh 1536 68, KLK5 inh inactive, Lipid droplet inactive, thrombin 1536 inactive and FXIIa inh inactive.
Screening CCc1nnc(NC(=O)Cc2ccc(Br)cc2)s1 returned Biofilm kill mix inactive, FXIa inh 1536 inactive, KLK5 inh inactive, Lipid droplet inactive, thrombin 1536 inactive and FXIIa inh inactive.
Screening COC(=O)c1ccc(NCC(=O)Nc2cc(C)cc(C)c2)cc1 returned Biofilm kill mix inactive, FXIa inh 1536 inactive, KLK5 inh inactive, Lipid droplet inactive, thrombin 1536 inactive and FXIIa inh 57.
Cc1ccc(NC(=O)CSc2ncc(-c3ccccc3)n2C(=O)c2ccccc2)cc1 was read as FXIa inh 1536 inactive, KLK5 inh inactive, thrombin 1536 inactive and FXIIa inh inactive.
For COc1ccc(C(=O)n2ccc(C)n2)cc1Br the results were FXIa inh 1536 inactive, KLK5 inh 70, Lipid droplet inactive, thrombin 1536 inactive and FXIIa inh inactive.
Cc1ccc(-c2csc(NC(=O)C3=NN(C4CCS(=O)(=O)C4)C(=O)CC3)n2)cc1 (stereo not drawn) was read as Biofilm kill mix inactive, FXIa inh 1536 inactive, KLK5 inh inactive, Lipid droplet inactive, thrombin 1536 inactive and FXIIa inh inactive.
`COc1ccc(CCNc2nc(C)nc3c2nnn3Cc2ccccc2)cc1` gave Lipid droplet inactive.
COc1ccc(CNc2nc(-c3cccnc3)nn2C(=O)CC(C)C)cc1 was read as Biofilm kill mix inactive, FXIa inh 1536 inactive, KLK5 inh inactive, Lipid droplet inactive, thrombin 1536 95 and FXIIa inh inactive.
Screening COc1ccc(OC)c(NC(=O)c2ccccc2SC)c1 returned FXIa inh 1536 inactive, KLK5 inh inactive, Lipid droplet inactive, thrombin 1536 inactive and FXIIa inh inactive.
Screening CCOC(=O)C(NC(=O)c1cccc(Cl)c1)(OCc1ccccc1)C(F)(F)F (stereo not drawn) returned Biofilm kill mix inactive, FXIa inh 1536 inactive, KLK5 inh inactive, Lipid droplet 71, thrombin 1536 inactive and FXIIa inh inactive.
`CC(=O)OCC1(C)CN(c2ccccc2)N(C(=O)c2ccc(C(C)(C)C)cc2)C1=O` (stereo not drawn) gave Biofilm kill mix inactive, FXIa inh 1536 inactive, KLK5 inh inactive, Lipid droplet inactive, thrombin 1536 43.3 and FXIIa inh inactive.
Screening Cc1ccc(NC2=C(NCCO)C(=O)c3ccccc3C2=O)cc1 returned Biofilm kill mix inactive, FXIa inh 1536 inactive, KLK5 inh inactive, Lipid droplet 59.1, thrombin 1536 inactive and FXIIa inh inactive.
CCCNC(=O)CN1C(=O)NC(CCc2ccccc2)C1=O (stereo not drawn) was read as Biofilm kill mix inactive, FXIa inh 1536 inactive, KLK5 inh inactive, Lipid droplet inactive, thrombin 1536 inactive and FXIIa inh inactive.
COCCNC(=O)C(c1ccc(C)o1)N(C(=O)c1snc(C(N)=O)c1N)c1ccc(C)c(C)c1 (stereo not drawn) was read as FXIa inh 1536 inactive, KLK5 inh 44, Lipid droplet inactive, thrombin 1536 inactive and FXIIa inh inactive.
Screening Cc1sc(NC(=O)CN(C)C2CCCCC2)nc1-c1ccc2c(c1)CCN2S(=O)(=O)c1ccccc1 returned FXIa inh 1536 inactive, KLK5 inh 43, Lipid droplet inactive, thrombin 1536 inactive and FXIIa inh inactive.
For COc1ccccc1CC(=O)NCc1csc(-c2cccs2)n1 the results were Biofilm kill mix inactive, FXIa inh 1536 47, KLK5 inh inactive, Lipid droplet inactive, thrombin 1536 inactive and FXIIa inh 45.
For COCCNC(=O)c1cn(C)c2ccc(S(=O)(=O)N3CCCC3)cc2c1=O the results were Lipid droplet inactive.
O=C(Nc1cccc(F)c1)C1CCN(C(=O)c2ccccc2Cl)CC1 was read as FXIa inh 1536 inactive, KLK5 inh 46, Lipid droplet inactive, thrombin 1536 inactive and FXIIa inh inactive.
For COc1cc(NC(=S)N2CCN(C)CC2)cc(OC)c1 the results were Lipid droplet inactive.
